# Measured values: ChEMBL document CHEMBL5344428, “Discovery, Crystallographic Studies, and Mechanistic Investigations of Novel Phenylalanine Derivatives Bearing a Quinazolin-4-one Scaffold as Potent HIV Capsid Modulators” (J Med Chem, 2023)
# Tests used:
# [1] = Selectivity index, ratio of CC50 for cytotoxicity against human MT4 cells to EC50 for antiviral activity against HIV1 IIIB infected in human MT4 cells; assay type: toxicity, cell-based; details: read-out: Ratio CC50/EC50
# Method in brief: (§1)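 SI is CC50 divided by EC50. CC50 comes from MTT viability of uninfected MT-4 cells. EC50 comes from MTT-read protection of MT-4 cells infected with HIV-1 IIIB or HIV-2 ROD. Each value was run in at least triplicate.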
# [2] = Selectivity index, ratio of CC50 for cytotoxicity against human MT4 cells to EC50 for antiviral activity against HIV2 ROD infected in human MT4 cells; assay type: toxicity, cell-based; details: read-out: Ratio CC50/EC50; method in brief: as §1
# [3] = Selectivity ratio of EC50 for antiviral activity against HIV1 IIIB infected in human MT4 cells to EC50 for antiviral activity against HIV2 ROD infected in human MT4 cells; assay type: toxicity, cell-based
# Method in brief: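 Ratio is EC50 against HIV-1 IIIB divided by EC50 against HIV-2 ROD. Both EC50 values come from MTT-read protection of infected MT-4 cells.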
# [4] = Cytotoxicity against human MT4 cells assessed as reduction in cell viability incubated for 5 days by MTT assay; assay type: toxicity, cell-based; details: MT4 cells, time 5 day
# Method in brief: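 Uninfected MT-4 cells were exposed to compound, and viability was read by the MTT method. […] Each value was run in at least triplicate and averaged from at least three independent experiments.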
# [5] = tested on: Human immunodeficiency virus 1; test: Antiviral activity against HIV1 IIIB infected in human MT4 cells assessed as reduction in virus induced cytopathic effect measured after 5 days by MTT assay; assay type: functional, organism-based; details: Human immunodeficiency virus 1, IIIB, MT4, 120 h
# Method in brief: (§2)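 MT-4 cells were infected with HIV-1 IIIB or HIV-2 ROD, and cell viability was read by MTT. […] Each value was run in at least triplicate and averaged from at least three independent experiments.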
# [6] = tested on: Human immunodeficiency virus 2; test: Antiviral activity against HIV2 ROD infected in human MT4 cells assessed as reduction in virus induced cytopathic effect measured after 5 days by MTT assay; assay type: functional, organism-based; details: Human immunodeficiency virus 2, ROD, MT4, 120 h; method in brief: as §2
smiles,measurement,setting,value
COc1ccc(N(C)C(=O)[C@H](Cc2cc(F)cc(F)c2)NC(=O)CN(Cc2ccc(F)cc2)C(=O)Cc2c[nH]c3ccc(Br)cc23)cc1,selectivity ratio,[1],6
same,selectivity ratio,[2],< 1
same,Ratio EC50,[3],< 0.16
same,CC50 at 120 h,[4],17.8 µM
same,EC50,[5],2.93 µM
same,EC50,[6],> 17.8 µM
COc1ccc(-n2c(SCc3ccc(S(C)(=O)=O)cc3)nnc2[C@H](Cc2ccccc2)NC(=O)Cc2c(C)[nH]c3ccccc23)cc1,selectivity ratio,[1],71
same,selectivity ratio,[2],22
same,Ratio EC50,[3],0.31
same,CC50 at 120 h,[4],172 µM
same,EC50,[5],2.43 µM
same,EC50,[6],7.89 µM
COC(=O)c1ccc(C(=O)Nc2ccn(CC(=O)N[C@@H](Cc3ccccc3)C(=O)N(C)c3ccc(OC)cc3)c(=O)c2)cc1,selectivity ratio,[1],5.04
same,selectivity ratio,[2],6.31
same,Ratio EC50,[3],1.25
same,CC50 at 120 h,[4],96.2 µM
same,EC50,[5],19.1 µM
same,EC50,[6],15.2 µM
COc1ccc(N(C)C(=O)[C@H](Cc2cc(F)cc(F)c2)NC(=O)CN(Cc2ccc(C#N)cc2)C(=O)Cc2c[nH]c3ccc(Br)cc23)cc1,selectivity ratio,[1],16
same,selectivity ratio,[2],6
same,Ratio EC50,[3],0.36
same,CC50 at 120 h,[4],87.6 µM
same,EC50,[5],5.61 µM
same,EC50,[6],15.7 µM
COc1ccc(-n2c(SCC(F)F)nnc2[C@H](Cc2ccccc2)NC(=O)Cc2c(C)[nH]c3ccccc23)cc1,selectivity ratio,[1],10
same,selectivity ratio,[2],3
same,Ratio EC50,[3],0.35
same,CC50 at 120 h,[4],24.4 µM
same,EC50,[5],2.54 µM
same,EC50,[6],7.33 µM
COc1ccc(N(C)C(=O)[C@H](Cc2cc(F)cc(F)c2)NC(=O)CN(Cc2ccc(F)cc2)C(=O)Cc2ccc(B(O)O)cc2)cc1,selectivity ratio,[1],4
same,selectivity ratio,[2],3
same,Ratio EC50,[3],0.64
same,CC50 at 120 h,[4],18.9 µM
same,EC50,[5],4.33 µM
same,EC50,[6],6.8 µM
COc1ccc(N(C)C(=O)[C@H](Cc2ccccc2)NC(=O)Cn2ccc(NC(=O)c3ccc(C)cc3)cc2=O)cc1,selectivity ratio,[1],2.28
same,selectivity ratio,[2],2.85
same,Ratio EC50,[3],1.25
same,CC50 at 120 h,[4],58.3 µM
same,EC50,[5],25.6 µM
same,EC50,[6],20.5 µM
COc1ccc(N(C)C(=O)[C@H](Cc2cc(F)cc(F)c2)NC(=O)CN(Cc2ccc(C#N)cc2)C(=O)Cc2ccc(B3OC(C)(C)C(C)(C)O3)cc2)cc1,selectivity ratio,[1],3
same,selectivity ratio,[2],3
same,Ratio EC50,[3],1.09
same,CC50 at 120 h,[4],52.4 µM
same,EC50,[5],17.7 µM
same,EC50,[6],16.2 µM
COc1ccc(N(C)C(=O)[C@H](Cc2ccccc2)NC(=O)Cn2ccc(NC(=O)c3ccccc3F)cc2=O)cc1,selectivity ratio,[1],4.55
same,selectivity ratio,[2],10.3
same,Ratio EC50,[3],2.26
same,CC50 at 120 h,[4],81.4 µM
same,EC50,[5],17.9 µM
same,EC50,[6],7.92 µM
Nc1ccc(S(=O)(=O)N2CCN(CC(=O)N[C@@H](Cc3ccccc3)c3nc4ccccc4c(=O)n3-c3ccc(S(=O)(=O)N4CCOCC4)cc3)CC2)cc1,selectivity ratio,[1],> 1040
same,selectivity ratio,[2],> 1560
same,Ratio EC50,[3],1.5
same,CC50 at 120 h,[4],> 159 µM
same,EC50,[5],0.15 µM
same,EC50,[6],0.1 µM
COc1ccc(-n2c(S)nnc2[C@H](Cc2ccccc2)NC(=O)Cc2c(C)[nH]c3ccccc23)cc1,selectivity ratio,[1],27
same,selectivity ratio,[2],13
same,Ratio EC50,[3],0.47
same,CC50 at 120 h,[4],133 µM
same,EC50,[5],4.94 µM
same,EC50,[6],10.6 µM
COc1ccc(-n2c(SCCC3OCCCO3)nnc2[C@H](Cc2ccccc2)NC(=O)Cc2c(C)[nH]c3ccccc23)cc1,selectivity ratio,[1],20
same,selectivity ratio,[2],5
same,Ratio EC50,[3],0.25
same,CC50 at 120 h,[4],32.3 µM
same,EC50,[5],1.64 µM
same,EC50,[6],6.65 µM
COc1ccc(N(C)C(=O)[C@H](Cc2cc(F)cc(F)c2)NC(=O)CN2CCN(C(=O)Cc3c(C)[nH]c4ccccc34)CC2=O)cc1,selectivity ratio,[1],3.69
same,selectivity ratio,[2],3.91
same,Ratio EC50,[3],1.06
same,CC50 at 120 h,[4],76.9 µM
same,EC50,[5],20.8 µM
same,EC50,[6],19.7 µM
COc1ccc(N(C)C(=O)[C@H](Cc2cc(F)cc(F)c2)NC(=O)CN2CCN(C(=O)Cc3c[nH]c4ccc(F)cc34)CC2=O)cc1,selectivity ratio,[1],2.78
same,selectivity ratio,[2],3.23
same,Ratio EC50,[3],1.16
same,CC50 at 120 h,[4],16.4 µM
same,EC50,[5],5.89 µM
same,EC50,[6],5.07 µM
COc1ccc(-n2c([C@H](Cc3cc(F)cc(F)c3)NC(=O)CN3CCN(S(=O)(=O)c4ccc([N+](=O)[O-])cc4)CC3)nc3cc(F)ccc3c2=O)cc1,selectivity ratio,[1],> 338
same,selectivity ratio,[2],> 481
same,Ratio EC50,[3],1.4
same,CC50 at 120 h,[4],> 167 µM
same,EC50,[5],0.49 µM
same,EC50,[6],0.35 µM
